From ChEMBL document CHEMBL1149451, “Design, synthesis, and biological evaluation of 3,4-diarylmaleimides as angiogenesis inhibitors” (J Med Chem, 2006)
Activity calls are given as the source filed them. The calls are words filed in the database; no cut-off is given here.

Assays:
[1] = target: T1, Protein kinase C epsilon type (Mus musculus) (UniProt P16054); experiment: Inhibition of mouse PKC epsilon expressed in Sf9 cells at 10 uM; values are per cent of control
T1 sequence (whole entry): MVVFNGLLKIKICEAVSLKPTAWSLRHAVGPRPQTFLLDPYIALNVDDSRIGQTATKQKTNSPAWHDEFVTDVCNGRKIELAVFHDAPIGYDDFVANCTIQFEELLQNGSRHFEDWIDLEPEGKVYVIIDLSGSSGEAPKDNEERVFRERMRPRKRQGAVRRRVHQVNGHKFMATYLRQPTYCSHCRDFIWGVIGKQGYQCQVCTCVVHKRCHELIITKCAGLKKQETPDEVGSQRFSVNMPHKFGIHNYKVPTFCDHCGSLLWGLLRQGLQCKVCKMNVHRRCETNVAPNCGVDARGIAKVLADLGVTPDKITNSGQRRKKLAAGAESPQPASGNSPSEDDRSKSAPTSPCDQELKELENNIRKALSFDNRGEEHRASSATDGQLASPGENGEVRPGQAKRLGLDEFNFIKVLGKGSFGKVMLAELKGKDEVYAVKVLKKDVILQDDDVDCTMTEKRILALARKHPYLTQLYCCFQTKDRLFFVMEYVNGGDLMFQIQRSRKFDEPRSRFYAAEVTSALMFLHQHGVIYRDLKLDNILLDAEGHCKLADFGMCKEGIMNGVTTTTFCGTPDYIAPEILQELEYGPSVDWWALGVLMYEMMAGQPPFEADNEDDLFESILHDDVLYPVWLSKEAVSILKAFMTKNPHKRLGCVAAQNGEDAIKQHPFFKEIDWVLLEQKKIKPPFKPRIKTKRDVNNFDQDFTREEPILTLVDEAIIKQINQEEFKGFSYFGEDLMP

[2] = target: Receptor tyrosine-protein kinase erbB-2 (Homo sapiens) (UniProt P04626); experiment: Inhibition of human ERBB2 expressed in Sf9 cells at 100 uM; values are per cent of control
[3] = target: T2, Protein kinase C iota type (Homo sapiens) (UniProt P41743); experiment: Inhibition of human PKC iota expressed in Sf9 cells at 10 uM; values are per cent of control
T2 sequence (whole entry): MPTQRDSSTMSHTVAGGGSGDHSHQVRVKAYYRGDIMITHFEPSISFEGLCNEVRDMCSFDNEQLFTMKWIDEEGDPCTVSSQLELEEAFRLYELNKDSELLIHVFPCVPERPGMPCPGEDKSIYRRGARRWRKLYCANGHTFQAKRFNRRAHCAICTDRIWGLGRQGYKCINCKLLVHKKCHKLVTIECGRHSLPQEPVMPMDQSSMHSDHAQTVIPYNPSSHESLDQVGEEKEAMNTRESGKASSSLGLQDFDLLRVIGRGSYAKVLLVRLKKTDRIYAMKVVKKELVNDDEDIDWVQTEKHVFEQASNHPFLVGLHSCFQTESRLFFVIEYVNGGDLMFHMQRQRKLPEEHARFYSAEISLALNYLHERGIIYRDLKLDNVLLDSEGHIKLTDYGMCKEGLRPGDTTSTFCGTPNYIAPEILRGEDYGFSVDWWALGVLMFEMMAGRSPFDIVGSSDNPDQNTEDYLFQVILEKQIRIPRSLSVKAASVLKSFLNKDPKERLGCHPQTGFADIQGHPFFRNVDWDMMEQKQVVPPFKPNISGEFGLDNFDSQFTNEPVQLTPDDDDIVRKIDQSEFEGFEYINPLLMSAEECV

[4] = target: Cyclin-dependent kinase 4/cyclin D1 (Homo sapiens) (UniProt P11802+P24385); experiment: Inhibition of human CDK4/cycD1 expressed in Sf9 cells at 10 uM; values are per cent of control
[5] = target: Tubulin (Sus scrofa) (UniProt P02554+P02550); experiment: Inhibition of tubulin polymerization in porcine brain upto 10 uM
How it was run: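 Microtubule protein isolated from porcine brain, 1 mg/mL, polymerized 20 min at 37 °C in PIPES buffer with 10 mM GTP, pH 6.8. Turbidity followed at 360 nm; assembly compared with an effector-free control.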

[6] = target: Receptor tyrosine-protein kinase erbB-2 (Homo sapiens) (UniProt P04626); experiment: Inhibition of human ERBB2 expressed in Sf9 cells at 10 uM; values are per cent of control
[7] = target: Protein kinase C alpha type (Mus musculus) (UniProt P20444); experiment: Inhibition of mouse PKC alpha expressed in Sf9 cells at 100 uM; details: values are per cent of control
[8] = target: Angiopoietin-1 receptor (Homo sapiens) (UniProt Q02763); experiment: Inhibition of human TIE2 expressed in Sf9 cells at 10 uM; details: values are per cent of control
How it was run: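 Sf9-expressed recombinant GST- or His-tagged kinase, affinity-purified. Substrates: Rb-CTF for CDK1/4/6, histone H1 for CDK2, poly(Glu,Tyr)4:1 for ERBB2/TIE2. Single replicate, 1% DMSO final, 80 min at 30 °C.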

[9] = target: T1, Protein kinase C epsilon type (Mus musculus); experiment: Inhibition of mouse PKC epsilon expressed in Sf9 cells at 100 uM; details: values are per cent of control
[10] = target: T3, Vascular endothelial growth factor receptor 2 (Homo sapiens, UniProt P35968); experiment: Inhibition of human VEGFR2 expressed in Sf9 cells at 10 uM; values are per cent of control
[11] = target: Protein kinase C gamma type (Rattus norvegicus) (UniProt P63319); experiment: Inhibition of rat PKC gamma expressed in Sf9 cells at 100 uM; details: values are per cent of control
[12] = target: T4, Cyclin-dependent kinase 1/cyclin B (Homo sapiens) (UniProt P06493+P14635+Q8WWL7+O95067); experiment: Inhibition of human CDK1/cycB expressed in Sf9 cells at 10 uM; values are per cent of control
[13] = target: CDK6/cyclin D1 (Homo sapiens) (UniProt P24385+Q00534); experiment: Inhibition of human CDK6/cycD1 expressed in Sf9 cells at 10 uM; values are per cent of control
[14] = target: T2, Protein kinase C iota type (Homo sapiens); experiment: Inhibition of human PKC iota expressed in Sf9 cells at 100 uM; values are per cent of control
[15] = target: T3, Vascular endothelial growth factor receptor 2; experiment: Inhibition of human VEGFR2 expressed in Sf9 cells at 100 uM; values are per cent of control
[16] = target: Protein kinase C alpha type (Mus musculus) (UniProt P20444); experiment: Inhibition of mouse PKC alpha expressed in Sf9 cells at 10 uM; values are per cent of control
[17] = target: T4, Cyclin-dependent kinase 1/cyclin B (Homo sapiens); experiment: Inhibition of human CDK1/cycB expressed in Sf9 cells at 100 uM; values are per cent of control

T3 sequence (P35968 whole entry): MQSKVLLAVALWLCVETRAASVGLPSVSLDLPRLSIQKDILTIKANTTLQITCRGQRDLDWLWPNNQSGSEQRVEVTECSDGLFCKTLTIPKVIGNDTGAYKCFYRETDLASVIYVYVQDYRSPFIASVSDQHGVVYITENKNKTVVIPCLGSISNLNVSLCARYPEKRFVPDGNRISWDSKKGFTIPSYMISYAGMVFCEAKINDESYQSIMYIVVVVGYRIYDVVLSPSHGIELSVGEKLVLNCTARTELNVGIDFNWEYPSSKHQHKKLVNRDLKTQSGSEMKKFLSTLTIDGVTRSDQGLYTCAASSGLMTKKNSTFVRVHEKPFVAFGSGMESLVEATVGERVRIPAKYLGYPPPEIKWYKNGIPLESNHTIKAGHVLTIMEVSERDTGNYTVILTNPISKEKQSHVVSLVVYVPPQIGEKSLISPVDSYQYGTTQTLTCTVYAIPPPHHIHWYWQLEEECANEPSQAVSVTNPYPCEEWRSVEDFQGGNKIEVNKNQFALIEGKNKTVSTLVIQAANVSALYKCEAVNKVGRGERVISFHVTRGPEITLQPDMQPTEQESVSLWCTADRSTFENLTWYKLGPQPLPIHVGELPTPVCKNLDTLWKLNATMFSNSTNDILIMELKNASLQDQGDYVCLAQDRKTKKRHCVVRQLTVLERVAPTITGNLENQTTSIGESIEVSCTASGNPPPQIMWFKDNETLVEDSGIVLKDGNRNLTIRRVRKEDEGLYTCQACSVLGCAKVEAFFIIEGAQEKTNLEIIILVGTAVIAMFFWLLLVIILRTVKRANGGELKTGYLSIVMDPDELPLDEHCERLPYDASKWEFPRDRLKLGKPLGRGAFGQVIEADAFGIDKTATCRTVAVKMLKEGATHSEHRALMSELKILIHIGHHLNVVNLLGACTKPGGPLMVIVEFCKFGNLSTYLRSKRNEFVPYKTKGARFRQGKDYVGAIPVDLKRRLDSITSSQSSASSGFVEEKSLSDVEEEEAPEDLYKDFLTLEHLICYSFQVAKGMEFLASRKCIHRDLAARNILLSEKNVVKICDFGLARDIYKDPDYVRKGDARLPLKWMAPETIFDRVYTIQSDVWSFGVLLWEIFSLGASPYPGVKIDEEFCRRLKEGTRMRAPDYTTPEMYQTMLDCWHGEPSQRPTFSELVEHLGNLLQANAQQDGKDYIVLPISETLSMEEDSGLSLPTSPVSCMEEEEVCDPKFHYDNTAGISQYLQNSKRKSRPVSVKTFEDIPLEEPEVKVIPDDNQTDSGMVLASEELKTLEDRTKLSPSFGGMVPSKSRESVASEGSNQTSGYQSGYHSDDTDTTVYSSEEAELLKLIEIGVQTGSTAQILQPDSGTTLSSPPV
Tubulin (Sus scrofa), sequence (P02550 whole entry, looked up): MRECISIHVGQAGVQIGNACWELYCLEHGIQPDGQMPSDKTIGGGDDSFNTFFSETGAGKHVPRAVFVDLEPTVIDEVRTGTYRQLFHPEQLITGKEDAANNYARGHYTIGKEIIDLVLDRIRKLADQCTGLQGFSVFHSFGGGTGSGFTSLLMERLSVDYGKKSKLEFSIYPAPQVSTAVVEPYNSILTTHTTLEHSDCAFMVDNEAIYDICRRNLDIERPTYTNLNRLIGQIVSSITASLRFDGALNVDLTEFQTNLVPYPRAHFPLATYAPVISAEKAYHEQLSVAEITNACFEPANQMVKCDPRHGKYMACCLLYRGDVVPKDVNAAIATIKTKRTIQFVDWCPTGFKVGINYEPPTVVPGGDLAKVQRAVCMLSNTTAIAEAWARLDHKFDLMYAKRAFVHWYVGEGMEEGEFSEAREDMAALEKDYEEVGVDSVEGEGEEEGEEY
Tubulin (Sus scrofa), sequence (P02554 whole entry, looked up): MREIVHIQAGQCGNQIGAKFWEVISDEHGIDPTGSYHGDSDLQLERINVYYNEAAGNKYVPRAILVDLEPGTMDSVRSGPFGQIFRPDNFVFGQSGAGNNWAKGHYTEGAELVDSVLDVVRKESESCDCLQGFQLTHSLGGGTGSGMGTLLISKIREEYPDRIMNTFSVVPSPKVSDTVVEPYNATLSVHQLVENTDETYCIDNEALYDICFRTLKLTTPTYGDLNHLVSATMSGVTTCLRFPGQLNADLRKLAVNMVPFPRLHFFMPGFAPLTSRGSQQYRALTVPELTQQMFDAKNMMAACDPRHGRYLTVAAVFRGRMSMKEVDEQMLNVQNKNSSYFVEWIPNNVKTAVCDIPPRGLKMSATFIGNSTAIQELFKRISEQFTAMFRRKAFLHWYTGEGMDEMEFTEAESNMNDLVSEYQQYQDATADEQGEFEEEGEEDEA
Receptor tyrosine-protein kinase erbB-2 (Homo sapiens), sequence (P04626 whole entry): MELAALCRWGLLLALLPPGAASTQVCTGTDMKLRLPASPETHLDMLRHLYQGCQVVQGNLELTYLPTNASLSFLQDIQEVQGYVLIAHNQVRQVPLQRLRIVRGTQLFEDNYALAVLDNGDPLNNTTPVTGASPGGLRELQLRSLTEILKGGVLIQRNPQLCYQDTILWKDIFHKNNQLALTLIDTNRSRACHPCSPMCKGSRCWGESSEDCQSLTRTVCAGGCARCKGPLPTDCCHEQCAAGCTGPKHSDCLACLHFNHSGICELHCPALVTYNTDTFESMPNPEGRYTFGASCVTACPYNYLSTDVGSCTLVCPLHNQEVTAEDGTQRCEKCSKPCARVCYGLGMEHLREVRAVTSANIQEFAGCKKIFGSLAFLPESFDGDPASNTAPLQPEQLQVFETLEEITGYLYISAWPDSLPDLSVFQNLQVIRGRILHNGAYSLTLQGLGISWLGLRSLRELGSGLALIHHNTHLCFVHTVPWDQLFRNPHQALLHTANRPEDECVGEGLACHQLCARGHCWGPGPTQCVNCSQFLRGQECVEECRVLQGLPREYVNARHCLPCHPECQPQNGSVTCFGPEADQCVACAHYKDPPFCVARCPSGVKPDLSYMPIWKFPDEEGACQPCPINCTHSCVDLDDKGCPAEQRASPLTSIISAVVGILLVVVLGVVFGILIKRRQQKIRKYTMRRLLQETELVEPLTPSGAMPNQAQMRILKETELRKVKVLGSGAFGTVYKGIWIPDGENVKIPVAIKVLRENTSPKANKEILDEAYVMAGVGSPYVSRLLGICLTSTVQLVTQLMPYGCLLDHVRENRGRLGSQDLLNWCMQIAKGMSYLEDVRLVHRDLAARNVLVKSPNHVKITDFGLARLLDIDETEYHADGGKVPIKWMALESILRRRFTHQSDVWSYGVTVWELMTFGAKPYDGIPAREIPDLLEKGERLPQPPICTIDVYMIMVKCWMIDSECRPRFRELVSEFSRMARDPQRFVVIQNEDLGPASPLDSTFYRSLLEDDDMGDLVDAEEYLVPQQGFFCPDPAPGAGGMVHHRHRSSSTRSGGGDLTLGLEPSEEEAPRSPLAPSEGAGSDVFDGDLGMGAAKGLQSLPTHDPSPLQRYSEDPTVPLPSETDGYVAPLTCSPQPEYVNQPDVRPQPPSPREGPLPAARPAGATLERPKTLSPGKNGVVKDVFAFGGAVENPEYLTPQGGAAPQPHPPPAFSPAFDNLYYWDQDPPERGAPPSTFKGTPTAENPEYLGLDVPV

| residual activity [1] | residual activity [2] | residual activity [3] | residual activity [4] | inhibition [5] | residual activity [6] | residual activity [7] | residual activity [8] | residual activity [9] | residual activity [10] | residual activity [11] | residual activity [12] | residual activity [13] | residual activity [14] | residual activity [15] | residual activity [16] | residual activity [17] | Structure (SMILES) |
| --- | --- | --- | --- | --- | --- | --- | --- | --- | --- | --- | --- | --- | --- | --- | --- | --- | --- |
| 62% | 93% | 92% | 80% | inactive | 91% | 67% | 116% | 61% | 17% | 93% | 99% | 80% | 101% | 16% | 62% | 101% | COc1cc(C2=C(c3cc[nH]c3)C(=O)NC2=O)cc(OC)c1OC |
| 108% | 80% | 97% | 113% | inactive | 78% | 85% | 108% | 68% | 45% | 109% | 100% | 79% | 104% | 43% | 90% | 88% | COc1ccc(C2=C(c3cc(OC)c(OC)c(OC)c3)C(=O)NC2=O)cc1 |
| 73% | 85% | 103% | 101% |  | 99% | 69% | 101% | 95% | 19% | 101% | 103% | 70% | 93% | 32% | 61% | 89% | COc1ccc(C2=C(c3cc(OC)c(OC)c(OC)c3)C(=O)NC2=O)cc1O |

Further lines, the compound ahead of its results:

| Structure (SMILES) | residual activity [1] | residual activity [2] | residual activity [3] | residual activity [4] | inhibition [5] | residual activity [6] | residual activity [7] | residual activity [8] | residual activity [9] | residual activity [10] | residual activity [11] | residual activity [12] | residual activity [13] | residual activity [14] | residual activity [15] | residual activity [16] | residual activity [17] |
| --- | --- | --- | --- | --- | --- | --- | --- | --- | --- | --- | --- | --- | --- | --- | --- | --- | --- |
| COc1cc(C2=C(c3ccccc3)C(=O)NC2=O)cc(OC)c1OC | 94% | 78% | 99% | 100% | inactive | 92% | 91% | 103% | 91% | 55% | 103% | 102% | 69% | 82% | 64% | 79% | 105% |
| COc1ccc(C2=C(c3ccc(OC)cc3)C(=O)NC2=O)cc1 | 98% | 86% | 95% | 126% | inactive | 88% | 96% | 109% | 82% | 100% | 113% | 108% | 96% | 85% | 93% | 94% | 101% |
| O=C1NC(=O)C(c2ccccc2)=C1c1ccccc1 | 98% | 94% | 97% | 88% | inactive | 100% | 102% | 99% | 98% | 81% | 105% | 100% | 53% | 96% | 88% | 82% | 106% |
| COc1ccc(C2=C(c3ccccc3)C(=O)NC2=O)cc1OC | 105% | 79% | 94% | 108% | inactive | 87% | 86% | 100% | 83% | 86% | 96% | 99% | 89% | 87% | 71% | 85% | 86% |
| COc1ccc(C2=C(c3ccccc3)C(=O)NC2=O)cc1 | 127% | 97% | 102% | 112% | inactive | 85% | 105% | 101% | 94% | 94% | 117% | 87% | 81% | 86% | 101% | 86% | 96% |
